STAT1 inh: reduces IFN-gamma driven STAT1 reporter signal; NIH 3T3 STAT1-luciferase reporter, luminescence; inhibition, % at 5.5 µM; actives 0.35% (n = 200,000); AID 920;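 active means inhibition above a set limit, the mean inhibition across all tested compounds plus 3 SD, cut at about 34% in these data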
STAT1 act-1: activators of IFN-gamma induced STAT1 signaling; activation (% of control), % at 5.5 µM; actives 2.6% (n = 200,000); NIH 3T3 STAT1-luciferase reporter, luminescence; 100% = IFN-gamma alone, no compound;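 active means activation above the screen-wide mean activation plus 3 SD, cut at about 130% in these data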
HSV augment: HSV replication enhancement. HSV replication augmentation in cells, fold increase. maximum fold increase. actives 0.005% (n = 220,000). AID 1956; in the data active means maximum fold increase above about 1.5; tested in PC3 cells
Cl transport mod: KCC2 (human) Cl- transport modulation; Q9H2X9; KCC2 cells, thallium flux FluoZin-2 fluorescence; B-score of Tl+ flux slope (higher = more flux/activation; lower = inhibition) at 10 µM; actives 2.2% (n = 190,000); AID 1456;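 active means thallium flux slope and its plate-corrected score both differing from the plate sample mean at a set confidence after two filtering rounds, in either direction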;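 further: slope of fluorescence scaled to starting intensity during 10 to 20 s after thallium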
Target sequence (Q9H2X9 whole entry, looked up): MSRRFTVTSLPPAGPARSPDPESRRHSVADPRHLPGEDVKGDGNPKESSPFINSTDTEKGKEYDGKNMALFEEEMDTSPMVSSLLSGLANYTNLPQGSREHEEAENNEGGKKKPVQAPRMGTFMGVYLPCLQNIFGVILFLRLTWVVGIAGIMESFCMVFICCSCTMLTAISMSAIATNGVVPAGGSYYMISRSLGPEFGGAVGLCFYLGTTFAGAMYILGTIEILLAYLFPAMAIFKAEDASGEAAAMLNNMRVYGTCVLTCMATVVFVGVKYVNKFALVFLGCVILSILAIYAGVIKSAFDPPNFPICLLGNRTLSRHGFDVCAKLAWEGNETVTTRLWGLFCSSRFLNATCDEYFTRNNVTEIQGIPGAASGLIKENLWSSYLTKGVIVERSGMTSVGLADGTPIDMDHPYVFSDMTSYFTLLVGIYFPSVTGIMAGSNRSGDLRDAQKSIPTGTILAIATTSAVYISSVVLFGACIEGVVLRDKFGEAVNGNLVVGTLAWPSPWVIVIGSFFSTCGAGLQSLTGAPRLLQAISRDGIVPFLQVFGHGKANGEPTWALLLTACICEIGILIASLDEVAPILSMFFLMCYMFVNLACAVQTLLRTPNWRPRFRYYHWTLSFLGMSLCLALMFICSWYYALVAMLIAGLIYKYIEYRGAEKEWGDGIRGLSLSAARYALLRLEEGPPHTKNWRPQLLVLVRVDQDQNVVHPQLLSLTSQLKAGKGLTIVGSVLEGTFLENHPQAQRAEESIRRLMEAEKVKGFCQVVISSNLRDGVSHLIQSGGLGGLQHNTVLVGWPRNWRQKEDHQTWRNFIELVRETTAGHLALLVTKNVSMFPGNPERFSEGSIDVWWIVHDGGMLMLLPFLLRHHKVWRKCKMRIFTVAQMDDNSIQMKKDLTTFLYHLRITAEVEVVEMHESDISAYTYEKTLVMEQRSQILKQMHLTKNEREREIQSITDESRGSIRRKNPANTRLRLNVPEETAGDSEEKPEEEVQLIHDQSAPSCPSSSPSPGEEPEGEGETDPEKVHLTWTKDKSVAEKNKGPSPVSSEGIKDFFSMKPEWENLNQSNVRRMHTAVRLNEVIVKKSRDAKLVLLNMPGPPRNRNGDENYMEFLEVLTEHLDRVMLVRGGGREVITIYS
STAT3 act-1: STAT3 signaling activation | U3A cells, IL-6 STAT3-luciferase reporter, luminescence; 100% = signal with IL-6 EC80 alone | activation (% of control), % at 5.6 µM | actives 0.91% (n = 190,000);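 active means activation above the screen-wide mean of compound activation plus 3 SD, cut at about 130% in these data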
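Test system: STAT3-luciferase reporter U3A cells; Detection: reporter luminescence signal; Times: 1 h compound pre-exposure, 6 h IL-6 stimulation, 37 °C; Benchmarks: IL-6-only high control; Also added: IL-6 stimulus at 33 ng/mL final.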
STAT3 blocker: inhibitors of IL-6 induced STAT3 signaling; U3A cells, IL-6 STAT3-luciferase reporter, luminescence; host cell line lacks STAT1; inhibition, % at 5.5 µM; actives 0.89% (n = 190,000); AID 862;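 active means inhibition above the mean inhibition across all screened compounds plus 3 SD, cut at about 44% in these data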
STAT3 act-2: confirmation of STAT3 signaling activators | shares compounds with STAT3 act-1 | U3A STAT3-luciferase reporter, IL-6 potentiation, luminescence; U3A cells lack STAT1; 100 means same as IL-6 alone | potentiation (% of control), % at 5.7 µM | actives 64% (n = 1,200);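 active means percent activation of the STAT3 luciferase reporter above a set limit taken from the earlier primary screen, cut at about 130% in these data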
NFkB act STAT3ct: counter-screen for STAT3 activators: NF-kappaB activation | human cells, NF-kappaB reporter activation | activation (% of control), % at 5.7 µM | shares compounds with STAT3 act-1 | actives 11% (n = 1,200) | AID 1309; in the data active means activation above about 120%;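 further: reporter induced by TNF-alpha stimulation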
STAT1 act-2: counter-screen for STAT3 activators: STAT1 activation. activation (% of control), % at 5.7 µM. actives 13% (n = 1,200). NIH 3T3 STAT1-luciferase reporter, IFN-gamma, luminescence. shares compounds with STAT3 act-1;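 active means activation above the solvent-only control well mean plus 3 SD, set per screening run, cut at about 120% in these data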
A number is an active result; . = inactive; / = not tested or not shown. Most compounds without a hit are left out; they make up all but 5.5% or so of the library.

SMILES | STAT1 inh | STAT1 act-1 | HSV augment | Cl transport mod | STAT3 act-1 | STAT3 blocker | STAT3 act-2 | NFkB act STAT3ct | STAT1 act-2
Cc1cc(=O)c2cc(Br)ccc2[nH]1 | . | . | . | / | . | . | / | / | /
CC(C)(C)c1ccc(/C=C/C(=O)NC2=NCCS2)cc1 | . | . | . | . | . | . | / | / | /
COC(=O)c1cc2ccsc2n1Cc1ccccc1F | . | . | . | . | . | . | / | / | /
CN1C(C(=O)NCc2cccc(Br)c2)CC2Cn3c(nc4cc5ccccc5cc43)C21 (stereo unspecified) | / | / | . | . | / | / | / | / | /
Cc1cccc(-c2nnc3n2N=C(c2ccccc2)CS3)c1 | . | . | . | . | . | . | / | / | /
Cc1ccc(Sc2cnn(-c3ccccc3)c(=O)c2Cl)cc1 | . | . | . | . | 142 | . | 133 | . | .
CCCOc1ccc(C2NC(=S)NC(C)=C2C(=O)c2ccccc2)cc1OC (stereo unspecified) | . | . | . | . | . | . | / | / | /
CCN(CC)CCCNC(=O)c1cc2c(-c3ccc(Cl)cc3)nn(C)c2s1 | . | . | . | / | 161 | . | 156 | . | .
COc1ccc(C2c3[nH]c4ccccc4c3CCN2C(=O)c2cc3ncccn3n2)c(F)c1 (stereo unspecified) | . | . | . | . | 146 | . | 149 | . | .
CCOC(=O)C1=C(CN2CCOCC2)NC(=O)NC1c1cc(C)ccc1C (stereo unspecified) | . | . | . | . | . | . | / | / | /
COc1c(C)cc(C(=O)C2CCCN(C(=O)CCc3scnc3C)C2)cc1C (stereo unspecified) | . | . | . | / | . | . | / | / | /
O=C(O)COc1ccccc1/C=N/NC(=O)CN1CCN(S(=O)(=O)c2ccc(Br)cc2)CC1 | / | / | . | . | / | / | / | / | /
Cc1ccc(C)n1NC(=O)c1ccccc1O | . | . | . | . | 153 | . | 151 | . | .
Cn1nc(-c2ccc(Cl)cc2)c2cc(C(=O)NCC3CCCO3)sc21 (stereo unspecified) | . | . | . | . | 167 | . | 147 | . | .
Cc1noc(C)c1S(=O)(=O)N(CC(=O)N1CCn2c1nc1ccccc12)c1ccc(C(C)C)cc1 | . | . | . | / | 149 | . | 138 | . | .
Cc1ccc(S(=O)(=O)N(C)C)cc1NC(=O)COC(=O)c1ccc(Cl)cc1 | . | . | . | . | . | . | / | / | /
COc1ccc(CCC(=O)NNC(=S)Nc2cccc(C(C)=O)c2)cc1 | . | . | . | . | . | . | / | / | /
CC(C)=NNc1nc(-c2ccccc2)c(C)s1 | . | . | . | . | . | . | / | / | /
Nc1ccccc1Sc1nc2ccccc2[nH]1 | . | . | . | . | 136 | . | 159 | . | .
CC1=C(C(=O)c2ccccc2)C(c2ccc(OC(F)F)cc2)NC(=S)N1 (stereo unspecified) | . | . | . | . | . | . | / | / | /
CCCC(=O)Nc1nc(C)c(-c2csc(Nc3ccc(Cl)cc3)n2)s1 | . | . | . | . | 177 | . | 162 | . | .
COc1ccccc1N(CCC#N)C(=O)CSc1nc(-c2ccccc2)cn1N | . | . | . | . | . | . | / | / | /
O=C(NCc1ccco1)c1sc2cc(F)ccc2c1Cl | . | . | . | / | . | . | / | / | /
Cc1cc(-c2ccc(Cl)cc2)c(C#N)c(N)n1 | . | . | . | . | 148 | . | 140 | . | .
CCOc1ccc(NC(=O)CC2C(=O)N(c3ccc(OC)cc3)C(=S)N2Cc2ccccn2)cc1 (stereo unspecified) | . | . | . | . | . | . | / | / | /
SMILES | STAT1 inh | STAT1 act-1 | HSV augment | Cl transport mod | STAT3 act-1 | STAT3 blocker | STAT3 act-2 | NFkB act STAT3ct | STAT1 act-2
CC1=CCC2COC(c3ccc[n+](Cc4ccccc4)c3)C1C2 (stereo unspecified) | . | . | . | . | . | . | / | / | /
S=C(NC1CCCCC1)NC1CC2CCC(C1)N2Cc1ccccc1 (stereo unspecified) | . | . | . | . | . | . | / | / | /
O=C(NCc1ccc(Cl)s1)c1cc(COc2c(F)cccc2F)on1 | . | . | . | / | . | . | / | / | /
CCC(C)N(NC(C)=O)c1nc(Cl)nc(NC(C)(C)C)n1 (stereo unspecified) | . | . | . | / | . | . | / | / | /
Cc1ccc(Nc2nc(-c3sc(NC(=O)c4cccc(Cl)c4)nc3C)cs2)cc1 | . | . | . | . | 156 | . | . | . | .
CCc1ccc(/C=C/C(=O)c2cc(Br)ccc(=O)c2O)cc1 | . | . | . | 8 | 150 | . | 136 | . | .
COc1ccc(-n2c(N)c(-c3nc4ccccc4n3C)sc2=S)cc1 | . | . | . | . | 148 | . | 173 | . | .
O=C(Cn1cnc2sc(-c3ccccc3)cc2c1=O)N1CCOCC1 | . | . | . | . | . | . | / | / | /
Fc1ccc2nc(Nc3nc4c(F)cccc4s3)sc2c1 | . | . | . | 38 | 140 | . | 169 | . | 130
O=C(NCC1CCCO1)Nc1ccc2c(c1)OCO2 (stereo unspecified) | . | . | . | . | . | . | / | / | /
O=C(Cc1ccccc1)c1nc2ccccc2s1 | . | . | . | . | 143 | . | 164 | 128 | 128
O=C(NCCSCc1c(F)cccc1Cl)c1ccc(CN2CCOCC2)cc1 | . | . | / | . | . | . | / | / | /
O=c1oc(-c2cccs2)nc2scc(-c3cccs3)c12 | . | . | / | . | 140 | . | . | . | .
CCCn1c(N2CCN(CC(=O)c3c[nH]c4ccccc34)CC2)nc2c1c(=O)[nH]c(=O)n2C | . | . | . | / | 147 | . | 139 | . | .
CSc1nc2ccc(NC(=O)C3=NNC(=O)CC3)cc2s1 | . | . | . | . | 141 | . | 151 | . | .
C/C(N)=C(/C#N)C(=O)CSc1nnc(COc2ccccc2Cl)o1 | . | . | . | . | 139 | . | 134 | . | .
CCCCNC(=O)c1ccc(NC(C)=O)c(Cl)c1 | . | . | . | . | . | . | / | / | /
O=C(Oc1c(Cl)cc(Cl)c2ccccc12)N1CCCC1 | . | . | . | . | 143 | . | 151 | . | .
Cc1ccc(S(=O)(=O)NCC2CCC(C(=O)NCc3cccnc3)CC2)cc1 (stereo unspecified) | . | . | . | . | . | . | / | / | /
CC(C)=C1C2C=CC1C(C(=O)Nc1cccc(C)c1)C2C(=O)O (stereo unspecified) | . | . | . | / | 160 | . | 145 | . | .
Cc1ccc(C2NC(=O)c3c(sc(C)c3C)N2)c(O)c1 (stereo unspecified) | . | . | . | / | 158 | . | 159 | . | .

Source: PubChem (several laboratories)
